Screens deposited in PubChem BioAssay by Broad Institute.
Cneo AK release: causes C. neoformans cell lysis; adenylate kinase release luminescence, 4 h; normalised: neutral wells 0, clomiphene wells 100; 360,000 compounds, 0.2% hits; lysis activity, % at 15 µM;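 active means mean lysis activity across replicates of at least 80%, whatever share of replicates individually reach that level; inactive means mean lysis activity below 80%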
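Material – Cryptococcus neoformans yeast cells · Quantity – 5 × 10^6 yeast cells/mL · Buffer or medium – YPD medium · Compound – single dose · Timing – 4 h static compound exposure, 37 °C, read 1 h post-reagent · Signal – adenylate kinase release luminescence · Read-out basis – lysis from increased AK signal · Benchmarks – Clomiphene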
rRNA inh HTS: selective bacterial rRNA inhibition in E. coli; 350,000 compounds, 1.6% hits; AID 720706; GFP signal change (wild-type ribosome), % (concentration not given with the values); E. coli WT GFP vs humanized-ribosome RFP mutants, fluorescence, 24 h; hits give low values; DMSO median 0, no signal -100;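 active means significant combined selectivity score with lowered wild-type GFP, culture density cut under 30%, mutant RFP and density less affected; inactive means any of these conditions unmet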
E-sel inducer: induces E-selectin expression in human endothelial cells; HUVEC E-selectin immunofluorescence imaging; normalized: neutral wells 0, TNF-alpha wells 100; activation, % at 7.58 µM; AID 686992; 260,000 compounds, 0.37% hits;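 active means mean E-selectin-positive cell signal at least 10% of the positive control, reached in at least 60% of replicates, without over 20% cell loss; inconclusive means no rule given, readout overlaps actives, possibly toxicity-flagged; inactive means the rest, including those meeting only one limit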
Target sequence (P16581 whole entry, looked up): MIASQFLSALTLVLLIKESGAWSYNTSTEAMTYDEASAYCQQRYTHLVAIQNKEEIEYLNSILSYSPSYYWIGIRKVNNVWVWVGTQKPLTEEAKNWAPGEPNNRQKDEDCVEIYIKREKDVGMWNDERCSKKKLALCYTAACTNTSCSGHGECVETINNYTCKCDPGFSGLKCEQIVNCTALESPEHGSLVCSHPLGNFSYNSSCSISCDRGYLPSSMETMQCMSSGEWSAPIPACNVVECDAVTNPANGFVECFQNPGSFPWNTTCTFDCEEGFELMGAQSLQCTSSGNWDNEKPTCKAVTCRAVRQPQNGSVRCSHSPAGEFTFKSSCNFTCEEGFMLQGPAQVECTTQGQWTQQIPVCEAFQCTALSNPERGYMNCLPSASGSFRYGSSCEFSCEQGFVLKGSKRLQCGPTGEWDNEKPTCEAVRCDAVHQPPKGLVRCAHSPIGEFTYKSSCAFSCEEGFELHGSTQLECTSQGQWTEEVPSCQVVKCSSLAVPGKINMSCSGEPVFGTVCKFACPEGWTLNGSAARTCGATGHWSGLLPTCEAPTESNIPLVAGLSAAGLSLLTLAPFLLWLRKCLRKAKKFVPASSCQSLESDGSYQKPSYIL
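assay system = HUVEC, human umbilical vein endothelial cells | input = 3,000 HUVEC seeded per well | medium = EGM-2 growth medium on 0.1% gelatin-coated wells | dosing = one compound dose added by pin transfer | signal = immunofluorescence imaging | read-out basis = % PE-positive cells | control set = TNF-alpha, DMSO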
miR-122 sensor: inhibitors of miR-122 in Huh7 cells. Huh7 miR-122 Renilla luciferase sensor, 48 h; neutral wells = 0, positive control = 100. activation (reporter increase), % at 12.5 µM. 340,000 compounds, 0.3% hits. AID 602342;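 active means mean replicate activation score at least 90 and every replicate individually at or above 90; inconclusive means only one of the two criteria met; inactive means neither criterion met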;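 further: higher luciferase means less miR-122 activity so hits act as miR-122 inhibitors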
DENV2 CPE rescue: protects cells from dengue virus 2 cytopathic effect; CPE inhibition, % at 9.99 µM; 350,000 compounds, 1.7% hits; DENV2-infected cells, cytopathic effect rescue, plate reader; AID 651640; in the data active means CPE inhibition above about 20%, passing the limit was not always enough; inconclusive means no clear call, values can overlap the other calls; tested in BHK-21 cells
Hits are given with their value; i = inactive; ? = inconclusive; nt = no result given; ! = not active in a repeat. Only some compounds are listed: those with a hit (about 3.1% of all), similar ones and a draw of the others.

SMILES	Cneo AK release	rRNA inh HTS	E-sel inducer	miR-122 sensor	DENV2 CPE rescue
c1cc(-c2ccc3c(c2)CCO3)n2cnnc2c1	i	i	i	i	i
C[C@@H]1CN([C@H](C)CO)C(=O)c2cc(NC(=O)Cc3ccccc3)ccc2O[C@H]1CN(C)C(=O)NC1CCCCC1	i	i	71	i	i
C[C@H](CO)N1C[C@H](C)[C@H](CN(C)CC2CC2)OCCCC[C@H](C)Oc2ccc(NC(=O)Nc3ccc(C(F)(F)F)cc3)cc2C1=O	nt	i	i	nt	i
C[C@@H]1CN([C@@H](C)CO)C(=O)Cc2cc(NC(=O)C3CC3)ccc2O[C@@H]1CN(C)Cc1ccc2c(c1)OCO2	i	i	49	i	i
O=C(CSc1nnc(-c2ccncc2)n1Cc1ccco1)c1ccc(Cl)cc1	i	-19.9	nt	nt	nt
O=C(N[C@@H]1CC[C@H](CCNS(=O)(=O)c2cccc(Cl)c2)O[C@H]1CO)c1ccccc1	nt	i	i	nt	nt
CN(C)c1ccc(/C=N/NC(=O)c2nnn(-c3nonc3N)c2CN(C)c2ccccc2)cc1	i	i	nt	i	i
Cc1ccc2ncccc2c1	i	i	nt	i	55
C[C@@H]1CN([C@H](C)CO)S(=O)(=O)c2ccc(C3=CCCC3)cc2O[C@H]1CN(C)S(C)(=O)=O	nt	i	i	i	nt
OCCN1CCN(c2nc3ccccc3nc2-c2ccccc2)CC1	nt	i	i	i	i
Cc1ccc2nc(SCC(=O)N/N=C/c3ccco3)cc(C)c2c1	nt	i	i	nt	i
Cc1noc(C)c1S(=O)(=O)Nc1ccc2c(c1)C(=O)N([C@@H](C)CO)C[C@@H](C)[C@@H](CN(C)C(=O)Nc1ccccc1)OCCCC[C@@H](C)O2	i	i	i	i	95
O=C(/C=C/c1ccccc1O)c1ccco1	i	i	nt	i	i
c1cnc2c(c1)ncc1cscc12	nt	i	i	nt	i
C[C@H]1CN(C)C(=O)c2ccccc2O[C@@H]1CN(C)S(C)(=O)=O	nt	i	nt	nt	nt
COc1ccc(-c2ccc([C@@H]3[C@H](CO)N4CCCCN(C(=O)NC(C)C)C[C@@H]34)cc2)cc1	i	i	i	i	64
CCOc1ccc(S(=O)(=O)NCc2ccco2)c2ccccc12	i	i	nt	122.0	i
CCCN(C)C[C@H]1OCCCC[C@H](C)Oc2ccc(NS(C)(=O)=O)cc2C(=O)N([C@H](C)CO)C[C@H]1C	nt	i	i	i	nt
COc1ccc(C(=O)Nc2ccc3c(c2)OC[C@@H](C)NC[C@H](C)[C@@H](OC)CN(C)C3=O)cc1	i	i	i	i	i
COc1ccc(S(=O)(=O)Nc2ccc3c(c2)C(=O)N([C@H](C)CO)C[C@H](C)[C@@H](CN(C)S(=O)(=O)c2ccc(Cl)cc2)OCCCC[C@H](C)O3)cc1	i	i	i	i	i
Cc1cc(C)n(CCC(=O)N/N=C/c2ccc(Br)c([N+](=O)[O-])c2)n1	i	-15	i	i	i
C[C@@H]1CCCCO[C@H](CN(C)S(=O)(=O)c2cn(C)cn2)[C@H](C)CN([C@H](C)CO)C(=O)c2cc(NS(=O)(=O)c3ccccc3)ccc2O1	nt	i	i	nt	i
CC1Sc2ccc(C(=O)Nc3ccccc3OC(F)F)cc2NC1=O (centres undefined)	nt	-20	i	nt	?
O=C(NCc1ccco1)N1c2ccccc2Sc2ccccc21	i	-24	nt	i	nt
COc1ccccc1C(=O)Nc1ccc2c(c1)nc1n2CCN(C2CCCCC2)C1	i	-18	nt	i	i
SMILES	Cneo AK release	rRNA inh HTS	E-sel inducer	miR-122 sensor	DENV2 CPE rescue
Cc1noc(C)c1S(=O)(=O)Nc1ccc2c(c1)C(=O)N([C@H](C)CO)C[C@@H](C)[C@H](CN(C)Cc1ccncc1)O2	i	i	57.4	i	i
COc1ccccc1S(=O)(=O)N1[C@@H]2CNC[C@H]1[C@H]2c1ccc(-c2ccccc2C)cc1	nt	i	i	nt	i
O=C(Cc1ccccn1)N1CC(=O)N2[C@@H](CO)[C@H](c3ccc(C#CC4CC4)cc3)[C@@H]2C1	nt	i	i	nt	i
C[C@H]1CN([C@@H](C)CO)C(=O)c2cccc(NC(=O)C3CC3)c2O[C@H]1CN(C)Cc1ccccc1	i	i	27.3	i	?
O=C(N/N=C1\CC2CC=CC12)c1ccccc1Cl (centres undefined)	i	i	i	i	i
C[C@@H]1CN([C@H](C)CO)C(=O)c2cc(NC(=O)C3CCCCC3)ccc2O[C@H]1CN(C)C(=O)Nc1ccc2c(c1)OCO2	i	i	177	i	nt
CCCC(=O)Nc1ccc2c(c1)C(=O)N(C)C[C@H](OC)[C@H](C)CN(Cc1ccccc1)[C@@H](C)CO2	i	i	i	i	i
O=C(C1=C[C@@H](c2ccccc2)C[C@@H](OCCCCO)O1)N1CCN(Cc2ccc3c(c2)OCO3)CC1	i	i	i	i	21.3!
C[C@H](CO)N1C[C@H](C)[C@H](CN(C)CC2CCOCC2)Oc2cc(C#CC3CC3)ccc2S1(=O)=O	i	i	i	i	21.7
CNC[C@H]1Oc2ccc(NS(=O)(=O)c3ccc(Cl)cc3)cc2CC(=O)N([C@@H](C)CO)C[C@@H]1C	i	i	i	i	27
CN(C)CC(=O)Nc1ccc2c(c1)[C@@H]1C[C@H](CC(=O)NC3CCCC3)O[C@@H](CO)[C@@H]1O2	i	i	i	i	i
Cc1nn2c(NCCN3CCOCC3)c3c(nc2c1-c1ccccc1)CCCC3	i	-34	i	i	i
COc1ccc(C#Cc2ccc3c(c2)O[C@H](CN(C)C(=O)Nc2cccc(OC)c2)[C@H](C)CN([C@@H](C)CO)S3(=O)=O)cc1	86.0	i	i	i	?
Cc1cccc(N=C2NC(=O)/C(=C/c3cccn3C)S2)c1C	i	-26	i	i	i
CO[C@H]1CN(C)C(=O)c2ccc(NC(=O)Nc3ccccc3F)cc2OC[C@H](C)N(C)C[C@H]1C	i	i	i	i	33
COc1ccc2c3c(n(C)c2c1)[C@@H](CO)N(C(=O)CN(C)C)CC31CN(Cc2nccs2)C1	nt	i	i	nt	i
C[C@H]1[C@H](c2ccccc2)C[C@@H](C(=O)O)C1(C)C	i	i	i	i	40
CN(C=O)c1ccc(CSc2ccccc2)cc1	i	-29	i	i	i
O=C(CCc1ccccc1)c1nnc(-c2ccccc2)o1	nt	-23	i	i	i
CCn1nc(C(=O)OCc2cccc(S(=O)(=O)N(C)C)c2)c2ccccc2c1=O	nt	-25	i	nt	i
CO[C@@H]1CN(C)C(=O)c2cc(NS(C)(=O)=O)ccc2OC[C@@H](C)N(C(=O)NC(C)C)C[C@H]1C	i	i	i	i	nt
CC(C)NC(=O)N1CC2(C1)[C@H](c1ccccc1)[C@H](CO)N2C(=O)C1CCC1	nt	i	i	nt	i
C[C@@H]1CN([C@H](C)CO)S(=O)(=O)c2ccc(C#CC3CC3)cc2O[C@H]1CN(C)Cc1cncnc1	nt	i	i	i	nt
Cc1ccc(S(=O)(=O)c2cccc(S(=O)(=O)N3CCOCC3)c2)cc1S(=O)(=O)N1CCOCC1	i	nt	nt	i	nt
c1ccc(SCc2cn(C[C@H]3CC[C@@H]([C@@H]4CC[C@H](Cn5cc(CSc6ccccc6)nn5)O4)O3)nn2)cc1	i	i	i	i	i
CCOC(=O)c1c(NC(C)=O)sc(C(=O)NC2CCCC2)c1C	i	i	i	i	i
Cc1ccc(NC(=O)CN2CCOCC2)c(Br)c1	i	i	i	nt	i
COc1cc2nc(N3CCN(C(=O)C4COc5ccccc5O4)CC3)nc(N)c2cc1OC (centres undefined)	i	nt	61	i	i
O=C(C[C@H]1CC[C@@H]2[C@H](COC[C@H](O)CN2Cc2cccc(Cl)c2)O1)NCC1CCCCC1	i	i	i	i	i
CCc1nc2ccc(C(=O)N(CC)CCN(C)C)cn2c1N(C)C(=O)c1cccc(OC)c1	i	i	i	i	26
